Bioassay records: PubChem BioAssay, Broad Institute
An excerpt weighted towards active compounds, which were near 2.9% of everything screened.
DENV2 CPE: DENV2-induced cell death inhibition. DENV2-infected cells, cytopathic effect rescue, plate reader. CPE inhibition, % at 9.99 µM. hit rate 1.7% among 350,000; in the data active = CPE inhibition above about 20%, passing the limit was not always enough; tested in BHK-21 cells;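 also: 0% = median of neutral control wells and 100% = median of positive control wells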
E-sel inducer: E-selectin induction on HUVECs; HUVEC E-selectin immunofluorescence imaging; normalized: neutral wells 0, TNF-alpha wells 100; activation, % at 7.58 µM; hit rate 0.37% among 260,000; AID 686992;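 active = mean E-selectin-positive cell signal at least 10% of the positive control, reached in at least 60% of replicates, without over 20% cell loss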
Target sequence (P16581 whole entry, looked up): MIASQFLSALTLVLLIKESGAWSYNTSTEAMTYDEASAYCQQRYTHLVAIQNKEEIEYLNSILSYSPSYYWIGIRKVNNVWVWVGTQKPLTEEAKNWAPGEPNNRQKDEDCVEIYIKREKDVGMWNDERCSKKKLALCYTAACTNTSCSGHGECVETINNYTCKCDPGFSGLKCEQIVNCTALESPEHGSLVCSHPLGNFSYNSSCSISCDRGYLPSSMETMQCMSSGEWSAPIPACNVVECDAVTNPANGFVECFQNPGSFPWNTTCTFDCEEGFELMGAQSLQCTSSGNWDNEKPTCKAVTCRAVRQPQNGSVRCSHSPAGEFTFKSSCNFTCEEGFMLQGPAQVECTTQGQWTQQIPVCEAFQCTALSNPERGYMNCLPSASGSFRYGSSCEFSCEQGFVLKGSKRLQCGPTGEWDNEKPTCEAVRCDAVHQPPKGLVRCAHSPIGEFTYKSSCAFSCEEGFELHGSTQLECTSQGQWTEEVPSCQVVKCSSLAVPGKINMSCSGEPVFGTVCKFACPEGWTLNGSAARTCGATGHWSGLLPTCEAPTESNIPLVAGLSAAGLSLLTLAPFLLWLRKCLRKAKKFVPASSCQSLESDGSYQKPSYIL
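Test system: HUVEC; input: 3,000 HUVEC/well; measured by: immunofluorescence imaging; read-out: % PE-positive cells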
SIRT5 inh: inhibitors of human sirtuin-5 desuccinylase. Q9NXA8. Purified SirT5, succinyl-peptide AMC, trypsin-coupled fluorescence. inhibition, % at 15 µM. hit rate 1.1% among 330,000. AID 652115; in the data active = inhibition above about 15%
* marks the source's active call; other numbers are inactive results; ? = inconclusive; nt = no result given; ! = not confirmed by another sample.

SMILES	DENV2 CPE	E-sel inducer	SIRT5 inh
CC(=O)Nc1ccc(NC(=O)c2sc(-c3ccccc3)nc2C)cc1	-1	0	0
c1ccc2c(c1)Oc1cccc3cccc-2c13	-3	0	-3
C[C@@H]1CN([C@H](C)CO)C(=O)c2cc(NS(=O)(=O)c3ccc(F)cc3)ccc2O[C@@H](C)CCCCO[C@@H]1CN(C)C(=O)NC1CCCCC1	14	0	9
CCN(c1ccccc1)S(=O)(=O)c1ccc(Cl)c(NC(=O)CN2C(=O)NC3(CCCC3)C2=O)c1	7	0	16*
O=C(Nc1ccc(Oc2ccc(Cl)cc2)c(Cl)c1)c1cc(I)cc(I)c1O	43*	0	0
Cc1c(C(=O)O)cccc1-n1c(C)cc(/C=N/Nc2ccc([N+](=O)[O-])cn2)c1C	2	nt	16*
C[C@H]1CN([C@@H](C)CO)C(=O)c2cccc(NC(=O)c3ccc(-c4nccs4)cc3)c2O[C@@H]1CN(C)C	nt	6	4
CNc1cncc(-c2ccc(F)c(F)c2)n1	-1	0	nt
COc1ccc(C(=O)NCCNc2nc3c(C)cccc3cc2C#N)cc1OC	29*	0	-4
C[C@@H]1CN([C@H](C)CO)C(=O)Cc2cc(NC(=O)Cn3cnnn3)ccc2O[C@@H]1CN(C)C(=O)Nc1ccc2c(c1)OCO2	0	2	-5
COc1cc(-c2cc(NC(C)=O)c3ncc(-c4cc(OC)c(OC)c(OC)c4)n3c2)cc(OC)c1OC	-10	0	nt
C=CCC[C@@H](Cc1ccc(F)cc1)C(=O)OCCNC(=O)[C@@H](CC=C)CC(=O)N[C@H](CO)Cc1ccccc1	44*	0	3
COC(=O)C1=C(C)N(Cc2ccc(Cl)cc2)C(=S)NC1c1cccc(F)c1 (centres undefined)	-8	0	nt
CCOC(=O)C1=CC[C@H]2c3c(c4ccc(OC)cc4n3C)C(=O)C1N2S(=O)(=O)c1ccc(C)cc1	31*	0	-3
COC(=O)C[C@@H]1CC[C@H]2[C@@H](COc3ccc(NC(=O)Nc4cccc(F)c4)cc3C(=O)N2C)O1	-6	0	-3
CCOC(=O)c1ccc(NC(=O)O[C@H]2[C@H](OC(=O)Nc3ccccc3)[C@@H](OC(=O)Nc3ccccc3)[C@@H](OC)O[C@@H]2CO)cc1	-1	nt	20*
COCCn1c(CCC(=O)O)ccc1-c1cccs1	0	nt	8
C[C@@H](O)C#Cc1ccc([C@H]2[C@H](CO)N3CCCCN(CC4CC4)C[C@@H]23)cc1	19	0	21*
CN1c2ccc(Br)cc2[C@H]2[C@H](CCN2C(=O)C2CCC2)[C@H]1CO	105*	0	8
CO[C@@H]1CN(C)C(=O)c2ccc(NC(C)=O)cc2OC[C@@H](C)N(S(C)(=O)=O)C[C@H]1C	94*	0	-3
O=C1CC2(CCCCC2)Oc2ccc(F)cc21	nt	0	nt
CN(C)C(=O)c1ccc(-c2ccc([C@H]3[C@H](C#N)N(C(=O)C4CCC4)[C@H]3CO)cc2)cc1	-5	0	-1
O=C(/C(=C/c1cccnc1)n1ccnc1)c1ccc(Cl)cc1Cl	1	nt	0
CC(=O)Nc1cc(-c2ccc(C(=O)NC3CC3)cc2)cn2c(-c3cccc(C(F)(F)F)c3)cnc12	38*	0	-5
Cc1ccc(S(=O)(=O)N[C@@H]2CC[C@@H](CCNC(=O)C3CC3)O[C@H]2CO)cc1	-4	0	-1
SMILES	DENV2 CPE	E-sel inducer	SIRT5 inh
CCN1CNC(=S)N(CCc2ccccc2)C1	7	nt	-6
N#Cc1ccc(-c2ccc3c(c2)[C@@H]2[C@@H](CCN2S(=O)(=O)c2cccc(F)c2)[C@H](CO)N3)cc1	34*	0	-5
O=C(c1ccc2c(c1)OCO2)N1CCCCN2[C@H](CO)[C@@H](c3ccc(-c4ccccc4)cc3)[C@@H]2C1	27*	-1	5
CCOC(=O)CSc1nc2c(cnn2-c2ccc(Cl)cc2)c(=O)[nH]1	2	0	-4
COc1ccc(C(C2C(=O)CC(C)(C)CC2=O)C2C(=O)CC(C)(C)CC2=O)cc1	2	0	2
O=C(NCc1ccccc1)C(=O)NCC(c1ccco1)N1CCN(c2ccccc2F)CC1 (centres undefined)	-9	nt	2
NCCCC[C@H](NC(=O)C1CCNCC1)c1nnc([C@@H](N)Cc2ccc(O)cc2)o1	-9	1	nt
COc1ccc2c3c([nH]c2c1)[C@@H](CO)N(C(=O)C1CCC1)CC31CCN(C(=O)NC(C)C)CC1	-5	0	-3
CCN(CC)C(=O)Cn1c(=O)n(CCCCCC(=O)Nc2ccccc2)c(=O)c2sccc21	3	nt	-1
CC(C)NC(=O)Nc1cccc2c1O[C@@H](CN(C)Cc1ccccc1)[C@@H](C)CN([C@@H](C)CO)C2=O	1	0	nt
O=C(O)c1cc(O)c2c(c1)C(=O)c1cccc(O)c1C2=O	79*	-2	18*
CC(=O)NC(C)(c1ccccc1)c1nc(-c2ccncc2)cs1 (centres undefined)	-7	0	-4
C[C@H]1CN([C@@H](C)CO)C(=O)c2cc(NC(=O)Nc3ccc(C(F)(F)F)cc3)ccc2O[C@H]1CN(C)Cc1ccc2c(c1)OCO2	-2	0	0
COc1ccccc1C#Cc1ccc2c(c1)[C@H]1[C@H](CCN1C(=O)c1cccc(F)c1)[C@H](CO)N2	-19	0	-29
Cc1cccc(NC(=S)NC(C)CCc2ccccc2)c1 (centres undefined)	45*	nt	-3
C[C@@H]1CN([C@@H](C)CO)C(=O)c2cc(NS(=O)(=O)c3cccs3)ccc2O[C@@H](C)CCCCO[C@H]1CN(C)S(=O)(=O)c1cn(C)cn1	31*	0	2
Cc1noc(C)c1NC(=O)N[C@@H]1CC[C@H](CCNC(=O)C2CCCCC2)O[C@@H]1CO	7	0	3
C[C@H](CO)N1C[C@H](C)[C@@H](CN(C)Cc2ccc(C(=O)Nc3ccccc3N)cc2)Oc2ccc(NC(=O)C3CCCCC3)cc2CC1=O	11	1	0
COC(=O)CN1C(=O)N/C(=C/c2cc3c(cc2OC)OCO3)C1=O	2	1	2
O=C(Cc1n[nH]c(=O)c2ccccc12)N/N=C/c1cc2c(cc1Cl)OCO2	-10	0	-1
COCCOC(=O)c1c(C)n(C)c2ccc(OC(=O)c3ccccc3OC)cc12	-1	10	-3
CCCc1cc(=O)oc2cc(OCC(=O)NC(Cc3c[nH]c4ccc(O)cc34)C(=O)O)c(Cl)cc12 (centres undefined)	?	nt	1
Cc1ccc(OCCCC(=O)Nc2ccc(S(=O)(=O)N3CCOCC3)cc2)cc1	-4	1	3
O=C(C[C@@H]1CC[C@@H]2[C@H](COC[C@H](O)CN2Cc2ccc(Oc3ccccc3)cc2)O1)N1CCCCC1	-7	0	-1
COc1ccc([N+](=O)[O-])cc1N(CC(=O)NC1CCCC1)S(C)(=O)=O	-5	nt	-8
COc1ccccc1NS(=O)(=O)c1ccc(C(=O)NCCCn2ccnc2)cc1	-3	0	-3
CNC[C@H]1Oc2ccc(NC(=O)C3CC3)cc2C(=O)N([C@H](C)CO)C[C@@H]1C	7	0	-1
CCCN1CCC(=O)N([C@H](COc2ccccc2)CC(C)C)CC1	0	0	nt
O=C(O)c1ccccc1C(=O)N1CCN(Cc2ccc3c(c2)OCO3)CC1	0	0	1
